The EC50 is the concentration giving half of the maximal effect.

Each structure is given as a SMILES string.

In BindingDB's records for doi:10.1016/j.bmcl.2009.05.073 (Cytrx, 2009) one finds EC50 data, which are given here for 23 compounds.

Biological target in the first experiment: not listed separately
Briefly: Amplification of HSF1 transcriptional activity in human heat shock-induced HeLa cells assessed as granule formation treated 1 hr before heat shock challenge measured after 2 hrs without recovery time by immunocytochemical staining.
Consider `Cn1c(=O)nc2n(Cc3ccc(F)cc3)nc(-c3nc4ccccc4s3)nc-2c1=O` [3-(benzo[d]thiazol-2-yl)-1-(4-fluorobenzyl)-6-methylpyrimido[5,4-e][1,2,4]triazine-5,7(1H,6H)-dione], for which the EC50 is 14 µM.
In the case of `CCCCn1nc(-c2ccc(C)s2)[n+]([O-])c2c(=O)n(C)c(=O)nc1-2` [1-butyl-6-methyl-3-(5-methylthiophen-2-yl)-5,7-dioxo-1,5,6,7-tetrahydropyrimido[5,4-e][1,2,4]triazine 4-oxide], the EC50 is 8.6 µM.
Same read-out and setting: the same measure for `CCCCn1nc(-c2ccc(C)o2)nc2c(=O)n(C)c(=O)nc1-2` [1-butyl-6-methyl-3-(5-methylfuran-2-yl)pyrimido[5,4-e][1,2,4]triazine-5,7(1H,6H)-dione]: 9.9 µM.
As to `CCn1nc(-c2ccc[nH]2)nc2c(=O)n(C)c(=O)nc1-2` [1-ethyl-6-methyl-3-(1H-pyrrol-2-yl)pyrimido[5,4-e][1,2,4]triazine-5,7(1H,6H)-dione], the EC50 stood at 35 µM.
Same read-out and setting: the same measure for `CCn1nc(-c2ccc[nH]2)[n+]([O-])c2c(=O)n(C)c(=O)nc1-2` [1-ethyl-6-methyl-5,7-dioxo-3-(1H-pyrrol-2-yl)-1,5,6,7-tetrahydropyrimido[5,4-e][1,2,4]triazine 4-oxide]: 24.7 µM; for `CCCCn1nc(-c2ccc3ccccc3n2)nc2c(=O)n(C)c(=O)nc1-2` [1-butyl-6-methyl-3-(quinolin-2-yl)pyrimido[5,4-e][1,2,4]triazine-5,7(1H,6H)-dione]: 2.5 µM.
Same read-out and setting: the same measure for `CCn1nc(-c2ccc(C)s2)nc2c(=O)n(C)c(=O)nc1-2` [1-ethyl-6-methyl-3-(5-methylthiophen-2-yl)pyrimido[5,4-e][1,2,4]triazine-5,7(1H,6H)-dione]: 17.3 µM.
The same measure, in the same setting: the same measure for `CCCCn1nc(-c2ccccc2)nc2c(=O)n(C)c(=O)nc1-2` [1-butyl-6-methyl-3-phenylpyrimido[5,4-e][1,2,4]triazine-5,7(1H,6H)-dione]: 14.8 µM; for `CCn1nc(-c2ccc(C)o2)nc2c(=O)n(C)c(=O)nc1-2` [1-ethyl-6-methyl-3-(5-methylfuran-2-yl)pyrimido[5,4-e][1,2,4]triazine-5,7(1H,6H)-dione]: 46.3 µM; for `CCn1nc(-c2ccco2)nc2c(=O)n(C)c(=O)nc1-2` [1-ethyl-3-(furan-2-yl)-6-methylpyrimido[5,4-e][1,2,4]triazine-5,7(1H,6H)-dione]: 10.1 µM.
With `CCn1nc(-c2cccs2)nc2c(=O)n(C)c(=O)nc1-2` [1-ethyl-6-methyl-3-thiophen-2-yl-pyrimido[5,4-e][1,2,4]triazine-5,7-dione], the EC50 was 5.1 µM.
On the same count and under the same terms, the same measure for `CCCCn1nc(-c2nc3ccccc3[nH]2)nc2c(=O)n(C)c(=O)nc1-2` [3-(1H-benzo[d]imidazol-2-yl)-1-butyl-6-methylpyrimido[5,4-e][1,2,4]triazine-5,7(1H,6H)-dione]: 40.8 µM.
Same read-out and setting: the same measure for `CCCCn1nc(-c2nccs2)nc2c(=O)n(C)c(=O)nc1-2` [1-butyl-6-methyl-3-(thiazol-2-yl)pyrimido[5,4-e][1,2,4]triazine-5,7(1H,6H)-dione]: 2.1 µM; for `Cn1c(=O)nc2n(Cc3ccccc3)nc(-c3nc4ccccc4s3)nc-2c1=O` [3-(benzo[d]thiazol-2-yl)-1-benzyl-6-methylpyrimido[5,4-e][1,2,4]triazine-5,7(1H,6H)-dione]: 4.1 µM; for `CC(C)CCn1nc(-c2nc3ccccc3s2)nc2c(=O)n(C)c(=O)nc1-2` [3-(benzo[d]thiazol-2-yl)-1-isopentyl-6-methylpyrimido[5,4-e][1,2,4]triazine-5,7(1H,6H)-dione]: 2.5 µM.
Same read-out and setting: the same measure for `CCn1nc(-c2ccc(C)s2)[n+]([O-])c2c(=O)n(C)c(=O)nc1-2` [1-ethyl-6-methyl-3-(5-methylthiophen-2-yl)-5,7-dioxo-1,5,6,7-tetrahydropyrimido[5,4-e][1,2,4]triazine 4-oxide]: 11.6 µM; for `CCn1nc(-c2ncc[nH]2)nc2c(=O)n(C)c(=O)nc1-2` [1-ethyl-3-(1H-imidazol-2-yl)-6-methylpyrimido[5,4-e][1,2,4]triazine-5,7(1H,6H)-dione]: 39.8 µM.
As for `CCCCn1nc(-c2ncc[nH]2)nc2c(=O)n(C)c(=O)nc1-2` [1-butyl-3-(1H-imidazol-2-yl)-6-methylpyrimido[5,4-e][1,2,4]triazine-5,7(1H,6H)-dione], the EC50 is 7.7 µM.
The same measure, in the same setting: the same measure for `CCCCn1nc(-c2ccc(C)o2)[n+]([O-])c2c(=O)n(C)c(=O)nc1-2` [1-butyl-6-methyl-3-(5-methylfuran-2-yl)-5,7-dioxo-1,5,6,7-tetrahydropyrimido[5,4-e][1,2,4]triazine 4-oxide]: 10 µM.
Still for that read-out and setting: the same measure for `CC(C)Cn1nc(-c2nc3ccccc3s2)nc2c(=O)n(C)c(=O)nc1-2` [3-(benzo[d]thiazol-2-yl)-1-isobutyl-6-methylpyrimido[5,4-e][1,2,4]triazine-5,7(1H,6H)-dione]: 1.3 µM; for `CCCCn1nc(-c2ccc(C)s2)nc2c(=O)n(C)c(=O)nc1-2` [1-butyl-6-methyl-3-(5-methylthiophen-2-yl)pyrimido[5,4-e][1,2,4]triazine-5,7(1H,6H)-dione]: 16.8 µM.
The same measure, in the same setting: the same measure for `CCn1nc(-c2ccc(C)o2)[n+]([O-])c2c(=O)n(C)c(=O)nc1-2` [1-ethyl-6-methyl-3-(5-methylfuran-2-yl)-5,7-dioxo-1,5,6,7-tetrahydropyrimido[5,4-e][1,2,4]triazine 4-oxide]: 20.6 µM.

In another experiment the target is T1, Heat shock factor protein 1 (Homo sapiens, UniProt Q00613).
T1 sequence (Q00613 whole entry): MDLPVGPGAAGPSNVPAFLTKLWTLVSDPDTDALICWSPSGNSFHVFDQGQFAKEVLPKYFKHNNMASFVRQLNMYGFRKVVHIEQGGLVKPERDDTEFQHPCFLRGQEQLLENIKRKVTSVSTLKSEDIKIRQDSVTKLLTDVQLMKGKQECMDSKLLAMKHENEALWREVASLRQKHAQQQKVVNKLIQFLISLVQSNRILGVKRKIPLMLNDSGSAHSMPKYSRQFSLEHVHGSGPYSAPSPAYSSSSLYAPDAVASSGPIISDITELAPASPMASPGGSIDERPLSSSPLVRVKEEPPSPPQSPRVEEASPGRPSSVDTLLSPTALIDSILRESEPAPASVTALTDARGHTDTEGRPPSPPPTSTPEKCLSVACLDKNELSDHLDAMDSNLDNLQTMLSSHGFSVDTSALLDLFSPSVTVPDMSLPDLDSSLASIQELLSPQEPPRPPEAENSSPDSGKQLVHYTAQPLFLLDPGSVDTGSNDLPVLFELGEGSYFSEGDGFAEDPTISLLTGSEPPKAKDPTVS
Briefly: Amplification of HSF1 transcriptional activity in human HeLa cells assessed as granule formation pretreated for 3 hrs by immunocytochemical staining. A digest of the protocol:
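HeLa cells pretreated with compound 1 h, then mild heat shock 41 °C for 2 h, no recovery; control arm pretreated 3 h at 37 °C without heat shock. Compound diluted 200-fold, 0.3 to 80 µM range.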
As to `C=c1c(O)c(O)cc2c1=CC=C1[C@@]2(C)CC[C@@]2(C)[C@@H]3C[C@](C)(C(=O)O)CC[C@]3(C)CC[C@]12C`, the EC50 is 2.6 µM.

For a further experiment, the target named is T1, Heat shock factor protein 1. Briefly: Amplification of HSF1 transcriptional activity in human heat shock-induced HeLa cells assessed as granule formation treated 1 hr before heat shock challenge measured after 2 hrs without recovery time by immunocytochemical staining. A digest of the protocol: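 HeLa cells given compound 1 h before mild heat shock at 41 °C for 2 h, no recovery; compound diluted 200-fold, 0.3 to 80 µM. Unstressed control plates kept at 37 °C for 3 h. HSF1 immunocytochemical staining, imaged at 10×.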
In the case of `C=c1c(O)c(O)cc2c1=CC=C1[C@@]2(C)CC[C@@]2(C)[C@@H]3C[C@](C)(C(=O)O)CC[C@]3(C)CC[C@]12C`, the EC50 stood at 1.1 µM.
